These molecules were tested on Klebsiella pneumoniae (assay: Antimicrobial activity against Klebsiella pneumoniae 10-2 after 18-24 hrs by two-fold serial dilution method).
Type: functional
In short: (§1)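 Agar-medium twofold serial dilution against Gram-positive and Gram-negative strains; MIC taken as the lowest compound concentration giving complete inhibition of bacterial growth after incubation at 35 °C for 18-24 h.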

Structure (SMILES) | MIC
COc1cc(CO/N=C2\CN(c3nc4c(cc3F)c(=O)c(C(=O)O)cn4C3CC3)CC2CN)cc(OC)c1OC.CS(=O)(=O)O (racemic) | > 128 µg/mL

Each molecule was assayed on Enterococcus faecalis (assay: Antimicrobial activity against Enterococcus faecalis 10-6 after 18-24 hrs by two-fold serial dilution method).
Type: functional
In short: as §1

Structure (SMILES) | MIC
COc1cc(CO/N=C2\CN(c3nc4c(cc3F)c(=O)c(C(=O)O)cn4C3CC3)CC2CN)cc(OC)c1OC.CS(=O)(=O)O (racemic) | 4 µg/mL

Each molecule was assayed on Pseudomonas aeruginosa (assay: Antimicrobial activity against extended spectrum beta-lactamases-producing Pseudomonas aeruginosa 10-20 after 18-24 hrs by two-fold serial dilution method).
Type: functional
In short: as §1

Structure (SMILES) | MIC
COc1cc(CO/N=C2\CN(c3nc4c(cc3F)c(=O)c(C(=O)O)cn4C3CC3)CC2CN)cc(OC)c1OC.CS(=O)(=O)O (racemic) | 0.5 µg/mL

The molecules below were run on Pseudomonas aeruginosa (assay: Antimicrobial activity against extended spectrum beta-lactamases-producing Pseudomonas aeruginosa 10-9 after 18-24 hrs by two-fold serial dilution method).
Type: functional
In short: as §1

Structure (SMILES) | MIC
COc1cc(CO/N=C2\CN(c3nc4c(cc3F)c(=O)c(C(=O)O)cn4C3CC3)CC2CN)cc(OC)c1OC.CS(=O)(=O)O (racemic) | 8 µg/mL

Each molecule was assayed on Enterococcus faecium (assay: Antimicrobial activity against Enterococcus faecium 10-9 after 18-24 hrs by two-fold serial dilution method).
Type: functional
In short: as §1

Structure (SMILES) | MIC
COc1cc(CO/N=C2\CN(c3nc4c(cc3F)c(=O)c(C(=O)O)cn4C3CC3)CC2CN)cc(OC)c1OC.CS(=O)(=O)O (racemic) | 8 µg/mL

What follows are molecules tested on Enterococcus faecalis (assay: Antimicrobial activity against Enterococcus faecalis 10-5 after 18-24 hrs by two-fold serial dilution method).
Type: functional
In short: as §1

Structure (SMILES) | MIC
COc1cc(CO/N=C2\CN(c3nc4c(cc3F)c(=O)c(C(=O)O)cn4C3CC3)CC2CN)cc(OC)c1OC.CS(=O)(=O)O (racemic) | 1 µg/mL

These molecules were tested on Klebsiella pneumoniae (assay: Antimicrobial activity against Klebsiella pneumoniae 10-4 after 18-24 hrs by two-fold serial dilution method).
Type: functional
In short: as §1

Structure (SMILES) | MIC
COc1cc(CO/N=C2\CN(c3nc4c(cc3F)c(=O)c(C(=O)O)cn4C3CC3)CC2CN)cc(OC)c1OC.CS(=O)(=O)O (racemic) | > 128 µg/mL

Each molecule was assayed on Klebsiella pneumoniae (assay: Antimicrobial activity against extended spectrum beta-lactamases-producing Klebsiella pneumoniae 10-2 after 18-24 hrs by two-fold serial dilution method).
Type: functional
In short: as §1

Structure (SMILES) | MIC
COc1cc(CO/N=C2\CN(c3nc4c(cc3F)c(=O)c(C(=O)O)cn4C3CC3)CC2CN)cc(OC)c1OC.CS(=O)(=O)O (racemic) | > 128 µg/mL

The molecules below were run on Streptococcus pneumoniae (assay: Antimicrobial activity against extended spectrum beta-lactamases-producing Streptococcus pneumoniae 10-1 after 18-24 hrs by two-fold serial dilution method).
Type: functional
In short: as §1

Structure (SMILES) | MIC
COc1cc(CO/N=C2\CN(c3nc4c(cc3F)c(=O)c(C(=O)O)cn4C3CC3)CC2CN)cc(OC)c1OC.CS(=O)(=O)O (racemic) | 1 µg/mL

Each molecule was assayed on Escherichia coli (assay: Antimicrobial activity against extended spectrum beta-lactamases-producing Escherichia coli 10-2 after 18-24 hrs by two-fold serial dilution method).
Type: functional
In short: as §1

Structure (SMILES) | MIC
COc1cc(CO/N=C2\CN(c3nc4c(cc3F)c(=O)c(C(=O)O)cn4C3CC3)CC2CN)cc(OC)c1OC.CS(=O)(=O)O (racemic) | > 128 µg/mL

The molecules below were run on Staphylococcus epidermidis (assay: Antimicrobial activity against extended spectrum beta-lactamases-producing methicillin-sensitive Staphylococcus epidermidis 10-15 after 18-24 hrs by two-fold serial dilution method).
Type: functional
In short: as §1

Structure (SMILES) | MIC
COc1cc(CO/N=C2\CN(c3nc4c(cc3F)c(=O)c(C(=O)O)cn4C3CC3)CC2CN)cc(OC)c1OC.CS(=O)(=O)O (racemic) | 8 µg/mL

The molecules below were run on Staphylococcus aureus (assay: Antimicrobial activity against extended spectrum beta-lactamases-producing methicillin-resistant Staphylococcus aureus 10-15 after 18-24 hrs by two-fold serial dilution method).
Type: functional
In short: (§2)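 Agar twofold serial dilution MIC against clinical isolates. MIC was taken as the lowest concentration giving complete inhibition of bacterial growth after incubation at 35 °C for 18-24 h.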

Structure (SMILES) | MIC
COc1cc(CO/N=C2\CN(c3nc4c(cc3F)c(=O)c(C(=O)O)cn4C3CC3)CC2CN)cc(OC)c1OC.CS(=O)(=O)O (racemic) | 0.25 µg/mL

What follows are molecules tested on Klebsiella pneumoniae (assay: Antimicrobial activity against extended spectrum beta-lactamases-producing Klebsiella pneumoniae 10-3 after 18-24 hrs by two-fold serial dilution method).
Type: functional
In short: as §1

Structure (SMILES) | MIC
COc1cc(CO/N=C2\CN(c3nc4c(cc3F)c(=O)c(C(=O)O)cn4C3CC3)CC2CN)cc(OC)c1OC.CS(=O)(=O)O (racemic) | > 128 µg/mL

These molecules were tested on Escherichia coli (assay: Antimicrobial activity against Escherichia coli 10-3 after 18-24 hrs by two-fold serial dilution method).
Type: functional
In short: as §1

Structure (SMILES) | MIC
COc1cc(CO/N=C2\CN(c3nc4c(cc3F)c(=O)c(C(=O)O)cn4C3CC3)CC2CN)cc(OC)c1OC.CS(=O)(=O)O (racemic) | 16 µg/mL

What follows are molecules tested on Pseudomonas aeruginosa (assay: Antimicrobial activity against extended spectrum beta-lactamases-producing Pseudomonas aeruginosa 10-18 after 18-24 hrs by two-fold serial dilution method).
Type: functional
In short: as §1

Structure (SMILES) | MIC
COc1cc(CO/N=C2\CN(c3nc4c(cc3F)c(=O)c(C(=O)O)cn4C3CC3)CC2CN)cc(OC)c1OC.CS(=O)(=O)O (racemic) | 4 µg/mL

Each molecule was assayed on Escherichia coli (assay: Antimicrobial activity against Escherichia coli 10-2 after 18-24 hrs by two-fold serial dilution method).
Type: functional
In short: as §1

Structure (SMILES) | MIC
COc1cc(CO/N=C2\CN(c3nc4c(cc3F)c(=O)c(C(=O)O)cn4C3CC3)CC2CN)cc(OC)c1OC.CS(=O)(=O)O (racemic) | 16 µg/mL

Each molecule was assayed on Staphylococcus aureus (assay: Antimicrobial activity against extended spectrum beta-lactamases-producing methicillin-resistant Staphylococcus aureus 10-11 after 18-24 hrs by two-fold serial dilution method).
Type: functional
In short: as §2

Structure (SMILES) | MIC
COc1cc(CO/N=C2\CN(c3nc4c(cc3F)c(=O)c(C(=O)O)cn4C3CC3)CC2CN)cc(OC)c1OC.CS(=O)(=O)O (racemic) | 2 µg/mL

Each molecule was assayed on Staphylococcus epidermidis (assay: Antimicrobial activity against extended spectrum beta-lactamases-producing methicillin-sensitive Staphylococcus epidermidis 10-13 after 18-24 hrs by two-fold serial dilution method).
Type: functional
In short: as §1

Structure (SMILES) | MIC
COc1cc(CO/N=C2\CN(c3nc4c(cc3F)c(=O)c(C(=O)O)cn4C3CC3)CC2CN)cc(OC)c1OC.CS(=O)(=O)O (racemic) | 2 µg/mL

— ChEMBL document CHEMBL2062435, “Synthesis and in vitro antibacterial activity of gemifloxacin derivatives containing a substituted benzyloxime moiety” (2012)
